rCAG RNA binder – binds r(CAG) RNA repeats | r(CAG) RNA repeat, TO-PRO-1 dye displacement fluorescence | inhibition, % at 3 µM | 370,000 compounds, 1.3% hits | AID 651821;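 active means inhibition above the plate cutoff, the mean of all test compounds on that plate plus 3 SD, cut at about 35% in these data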;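 further: 0% = DMSO alone and 100% = 100 µM mitoxantrone as full dye displacement; higher means more dye released from RNA so lower well fluorescence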
TCR-CD3 inh – human TCR-CD3 binding inhibition; inhibition, % at 9.4 µM; 360,000 compounds, 0.37% hits; TAMRA-labeled TCR probe fluorescence, biochemical; in the data active means inhibition above about 19%;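 further: recombinant mutant TCR 2C K166C tagged with TAMRA read by polarization; 0% = receptor in buffer alone and 100% = receptor with positive control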
ABHD4 inh – inhibitors of mouse ABHD4; 370,000 compounds, 0.54% hits; purified mABHD4, FP-Rh probe fluorescence polarization; inhibition, % at 8.92 µM; Q8VD66;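 active means inhibition exceeding the mean over every tested compound plus 3 SD, cut at about 30% in these data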;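 further: 0% = plate median of compound wells and 100% = S159A mutant with DMSO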
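Test system: mABHD4 protein | Buffer or medium: HEPES pH 7.0 buffer, 150 mM NaCl, 0.01% Pluronic F-127 | Probe or stimulus: FP-Rh fluorescent activity-based probe, added after compound pre-incubation | Timing: Pre-incubation 45 min, probe exposure 60 min, at 25 °C | Technique: Fluorescence polarization, excitation 525 nm, emission 598 nm, BODIPY TMR filters | Repeats: Single well per compound (singlicate)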
SIAE inh – blocks human sialic acid acetylesterase. Q9HAT2. SIAE FP-Rh probe binding, fluorescence polarization. inhibition, % at 9.66 µM. 370,000 compounds, 0.69% hits. AID 1053197;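 active means inhibition above a cutoff: mean of compounds within the control limits plus 3 SD of those, cut at about 17% in these data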;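 further: 0% = plate median of compound wells and 100% = probe without SIAE protein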
Target sequence (Q9HAT2 whole entry, looked up): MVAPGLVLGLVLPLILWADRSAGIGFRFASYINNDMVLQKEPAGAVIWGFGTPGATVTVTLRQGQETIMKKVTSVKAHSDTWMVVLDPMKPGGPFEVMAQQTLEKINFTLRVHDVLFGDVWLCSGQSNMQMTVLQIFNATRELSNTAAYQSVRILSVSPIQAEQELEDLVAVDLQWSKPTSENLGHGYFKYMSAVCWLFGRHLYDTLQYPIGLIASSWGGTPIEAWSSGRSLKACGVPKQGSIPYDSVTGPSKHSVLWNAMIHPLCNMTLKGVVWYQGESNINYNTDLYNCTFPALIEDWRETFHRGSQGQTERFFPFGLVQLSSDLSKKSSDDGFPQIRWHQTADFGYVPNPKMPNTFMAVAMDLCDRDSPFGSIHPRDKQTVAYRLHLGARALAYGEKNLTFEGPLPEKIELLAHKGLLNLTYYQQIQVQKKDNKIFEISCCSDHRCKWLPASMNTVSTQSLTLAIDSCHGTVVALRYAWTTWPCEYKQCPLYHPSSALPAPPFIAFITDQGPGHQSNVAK
PRMT1 FP inh – PRMT1 (human) inhibition, primary screen; Q99873; recombinant PRMT1, activity-based probe fluorescence polarization; inhibition, % at 2.79 µM; 370,000 compounds, 1.3% hits; AID 652257;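 active means inhibition above about 21% made by adding two undisclosed values, limit read from the data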
SIAE inh conf – human SIAE inhibition, confirmation. shares compounds with SIAE inh. SIAE FP-Rh activity-based probe, fluorescence polarization. inhibition, % at 9.66 µM. 2,300 compounds, 13% hits;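 active means mean inhibition of the replicates above the hit cutoff set in the primary screen, cut at about 17% in these data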;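 further: 0% = SIAE with DMSO and probe and 100% = probe without SIAE; inhibitors lower polarization as more probe stays unbound to SIAE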
* marks the source's active call; other numbers are inactive results. Shown are actives, neighbours in structure and some others; about 3.3% of the full set was active somewhere.

`Cc1cccc(C(=O)NCC(=O)NC(C)CCc2ccccc2)c1` (stereo unspecified) gave rCAG RNA binder -0.9, TCR-CD3 inh 7.4, ABHD4 inh -2.6, SIAE inh 19.8*, PRMT1 FP inh 1.2 and SIAE inh conf -1.2.
`COc1cc(/C=N/NC(=O)C(Cc2c[nH]c3ccccc23)NC(=O)OCC(C)C)cc([N+](=O)[O-])c1OCc1ccccc1` (stereo unspecified) gave rCAG RNA binder 6.0, TCR-CD3 inh -4.3, ABHD4 inh -1.4, SIAE inh -3.8 and PRMT1 FP inh 3.5.
Screening CCCCCCCCN1C(=O)[C@@H](CC(=O)N2CCC(c3ccccc3)CC2)C[C@@]2(C(=O)OC)C1=C[C@H](C(C)C)O[C@@H]2C1CC1 returned rCAG RNA binder 18.0, ABHD4 inh 7.8, SIAE inh 2.4 and PRMT1 FP inh 4.3.
For CCNC(=S)NN=C1c2ccccc2-c2ccccc21 the results were rCAG RNA binder 9.6, TCR-CD3 inh -2.6, ABHD4 inh -1.4, SIAE inh 24.1*, PRMT1 FP inh 4.3 and SIAE inh conf 4.0.
CC[n+]1ccc(C[n+]2ccccc2)c2ccccc21 was read as rCAG RNA binder -0.9, TCR-CD3 inh -2.1, ABHD4 inh 5.7, SIAE inh 20.2*, PRMT1 FP inh 1.6 and SIAE inh conf 21.6*.
Screening COc1ccc(-c2cc(=O)c3c(O)cc(O)cc3o2)cc1 returned rCAG RNA binder 6.3, TCR-CD3 inh -0.9, ABHD4 inh -0.6, SIAE inh -19.6 and PRMT1 FP inh 5.1.
S=C(NCCCN1CCOCC1)NN=C1c2ccccc2-c2ccccc21 was read as rCAG RNA binder 3.9, TCR-CD3 inh -8.3, ABHD4 inh -1.4, SIAE inh 14.7 and PRMT1 FP inh 6.2.
For N#CC1=C(N)Oc2cc(N)ccc2C1c1ccsc1 (stereo unspecified) the results were rCAG RNA binder 4.2, TCR-CD3 inh 1.3, ABHD4 inh -5.4, SIAE inh 7.9 and PRMT1 FP inh -4.0.
For CCOc1ccc(-n2c(SCC(=O)Nc3cccc4ccccc34)nnc2-c2ccncc2)cc1 the results were rCAG RNA binder 3.5, ABHD4 inh -0.3, SIAE inh 2.8 and PRMT1 FP inh 4.9.
For Cc1ccc(CN2CCN(Cc3cc(=O)c4ccccc4[nH]3)CC2CCO)o1 (stereo unspecified) the results were rCAG RNA binder -2.3, TCR-CD3 inh -0.3, ABHD4 inh 0.1, SIAE inh 17.1*, PRMT1 FP inh -2.3 and SIAE inh conf -10.1.
For CCOc1ccc(OCCC(=O)OC(C)C(=O)Nc2ccc(C(C)=O)cc2)cc1 (stereo unspecified) the results were rCAG RNA binder -3.8, TCR-CD3 inh 3.2, ABHD4 inh -4.3, SIAE inh -0.9 and PRMT1 FP inh -0.4.
CC(C)(C)c1ccc(CNc2nc(-c3ccccn3)nnc2-c2ccccc2)cc1 was read as ABHD4 inh 21.7, SIAE inh -10.4 and PRMT1 FP inh 5.5.
C[C@H](CO)N1C[C@H](C)[C@H](CN(C)S(=O)(=O)c2ccccc2)Oc2ccc(NC(=O)NC3CCCCC3)cc2CC1=O was read as rCAG RNA binder 1.5, TCR-CD3 inh -5.2, ABHD4 inh -7.2, SIAE inh 29.6*, PRMT1 FP inh 2.2 and SIAE inh conf -0.3.
Screening COc1ccccc1OCCNC(=O)Nc1ccc(Br)cc1 returned rCAG RNA binder 2.6, TCR-CD3 inh -2.7, ABHD4 inh 0.2, SIAE inh 17.8*, PRMT1 FP inh 2.4 and SIAE inh conf 1.1.
`Cc1cc(C)nc(SCc2ccc(C(=O)N/N=C/c3cccc(O)c3O)cc2)n1` gave rCAG RNA binder 24.2, TCR-CD3 inh 11.9, ABHD4 inh 16.6, SIAE inh 43.4*, PRMT1 FP inh 1.0 and SIAE inh conf -15.8.
For CC1CN(c2ccc(NC(=S)Nc3ccc(N4CC(C)OC(C)C4)cc3)cc2)CC(C)O1 (stereo unspecified) the results were rCAG RNA binder 7.3, TCR-CD3 inh -2.4, ABHD4 inh 23.6, SIAE inh 20.3*, PRMT1 FP inh -1.7 and SIAE inh conf -3.8.
Cc1ccc(S(=O)(=O)N2[C@@H](c3cccc(Cl)c3)C(C(=O)O)=CC[C@H]2c2ccc(Cl)cc2)cc1 was read as rCAG RNA binder 10.3, TCR-CD3 inh -3.9, ABHD4 inh 11.1, SIAE inh -7.2 and PRMT1 FP inh 4.7.
For O=C(C1CCC(CNc2nc(=S)[nH]c3ccccc23)CC1)N1CCN(c2ccc(F)cc2)CC1 (stereo unspecified) the results were rCAG RNA binder 6.4, TCR-CD3 inh -2.4, ABHD4 inh -2.0, SIAE inh 20.0*, PRMT1 FP inh 0.5 and SIAE inh conf -11.8.
Screening CCc1ccccc1Nc1ccc(C(=O)O)cc1N returned rCAG RNA binder 32.0, TCR-CD3 inh 11.9, ABHD4 inh 18.6, SIAE inh 2.6 and PRMT1 FP inh 2.9.
Cc1csc(Nc2ccc(Cl)cc2)n1 was read as rCAG RNA binder -0.8, TCR-CD3 inh 2.6, ABHD4 inh -1.9, SIAE inh 19.0*, PRMT1 FP inh -6.0 and SIAE inh conf 0.7.
`O=C(COC(=O)Cc1ccc(F)cc1)Nc1ccc2[nH]c(=O)[nH]c2c1` gave rCAG RNA binder 2.6, TCR-CD3 inh 8.0, ABHD4 inh 1.0, SIAE inh 18.1*, PRMT1 FP inh -2.0 and SIAE inh conf 2.1.
`CN(C)c1ccc(CNc2nc3cc(-c4ccc(F)cc4)sc3c(=O)n2C)cc1` gave rCAG RNA binder 5.6, TCR-CD3 inh 0.9, ABHD4 inh -7.0, SIAE inh 17.4*, PRMT1 FP inh -4.6 and SIAE inh conf 2.6.
For COc1ccc(NCC(=O)N/N=C(\C)c2cc3ccccc3o2)cc1 the results were rCAG RNA binder 3.6, TCR-CD3 inh 1.6, ABHD4 inh 4.0, SIAE inh 18.4*, PRMT1 FP inh 0.7 and SIAE inh conf 8.4.
For O=C(CNC(=O)c1ccc(Cl)cc1Cl)OCN1C(=O)c2ccccc2C1=O the results were rCAG RNA binder -3.2, TCR-CD3 inh 0.0, ABHD4 inh 1.2, SIAE inh 19.1*, PRMT1 FP inh -1.5 and SIAE inh conf -4.5.
For CC1(C)CC(=O)C(C=NCC(N)=O)=C(O)C1 the results were rCAG RNA binder 1.0, TCR-CD3 inh 6.8, ABHD4 inh -3.0, SIAE inh 17.7*, PRMT1 FP inh -2.5 and SIAE inh conf -1.1.
CCc1ccc(/C=C2/SC(N3CCOCC3)=NC2=O)cc1 was read as rCAG RNA binder -3.2, TCR-CD3 inh -3.8, ABHD4 inh -2.7, SIAE inh 17.8*, PRMT1 FP inh 2.6 and SIAE inh conf 3.5.
`CCOC(=O)N(CC)OC(=O)Nc1ccc(Cl)cc1` gave rCAG RNA binder 0.9, TCR-CD3 inh -3.0, ABHD4 inh -2.1, SIAE inh 2.7 and PRMT1 FP inh 6.2.
